Experimental data published in ChEMBL document CHEMBL4513216, “Probing the Open Global Health Chemical Diversity Library for Multistage-Active Starting Points for Next-Generation Antimalarials” (ACS Infect Dis, 2020).

Assay: Toxicity liver stage against HepG2, at 10uM
Type: cell-based
Parameters: test concentration 10 uM, cell line HepG2-A16-CD81EGFP
Settings: human, HepG2-A16-CD81EGFP cells; read-out: INHIBITION
Summary of the method: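 Uninfected HepG2-A16-CD81EGFP cells, 3 × 10^3 per well, 1536-well, plated on prespotted compound at 10 μM final, parasite-free screening media added to match infected plates; puromycin 10 μM positive, DMSO 0.5% negative; run in parallel with 48 h PbLuc assay at 37 °C, 5% CO2; viability by CellTiter-Glo luminescence, normalized to controls.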

With `CNC(=O)c1cnc(C=Cc2cc(OC)c(O)c(OC)c2)s1` the cytotoxicity at 10 µM was 1.64%.

Molecule `Cn1nc(C2CCCN2)c2c(C(=O)NC3CC3)cc(C3CC3)nc21` (configuration not stated) has a cytotoxicity at 10 µM of 15.3%.

Work on `CC(=O)N1CCC(Nc2cccc(OC(F)F)c2C)CC1` yielded a cytotoxicity at 10 µM of -15.1%.

Molecule `CCn1nc(C)c2nc(C(C)C)nc(NCCCn3ccnc3)c21` has a cytotoxicity at 10 µM of 10.8%.

With `CO[C@H]1CN(C(=O)c2ccccn2)[C@@H]2CCCO[C@H]12` the cytotoxicity at 10 µM was 3.52%.

Molecule `Cc1ccc(CN2CC[C@@]3(O)CCN(S(=O)(=O)N(C)C)C[C@H]3C2)cc1C` has a cytotoxicity at 10 µM of -1.42%.

For `O=C1N(Cc2cccnc2)C[C@H]2CN(C3CCOCC3)CCN12`, the cytotoxicity at 10 µM was -9.7%.

With `O=C(c1cc(Cl)c[nH]1)N1CCN(CCc2ccccn2)CC1` the cytotoxicity at 10 µM was 19.2%.

`CCc1ccc2nc(C)cc(C(=O)NC3CCC(=O)N(C)C3)c2c1` (configuration not stated) gave a cytotoxicity at 10 µM of -5.85%.

Work on `Cn1cc(CNC2CCCOc3c2ccc2ccccc32)cn1` (configuration not stated) yielded a cytotoxicity at 10 µM of 5.7%.

`CN(C)C(=O)CN1CCO[C@H]2CN(Cc3ccoc3)C[C@H]21` gave a cytotoxicity at 10 µM of -108%.

`COc1cccc(CCCn2cnnc2[S+](C)[O-])c1` (configuration not stated) gave a cytotoxicity at 10 µM of -12.7%.

In the case of `COc1ccsc1C(=O)Nc1cc(Cl)c(=O)n(C)c1`, the cytotoxicity at 10 µM was 2.05%.

With `O=C(C1CCCO1)N1CCC(c2nc(-c3ccccc3)n[nH]2)CC1` (configuration not stated) the cytotoxicity at 10 µM was -10.9%.

In the case of `CNc1cc(-c2ccccc2CN)c2cc[nH]c2n1`, the cytotoxicity at 10 µM was -1.43%.

Work on `Cc1ccc(N2CCCC(NCC(=O)Nc3cc(C)no3)C2)nn1` (configuration not stated) yielded a cytotoxicity at 10 µM of 3.61%.

For `CCc1nc(CN2CCCN(C(=O)c3ccnc(C)n3)CC2)cs1`, the cytotoxicity at 10 µM was -13.4%.

For `Cc1nc(C)n(CC2CN(CCOc3cccc(C#N)c3)CCO2)n1` (configuration not stated), the cytotoxicity at 10 µM was -13.2%.

`COc1ccc2cc(NC(=O)CCCNc3ncccn3)cnc2c1` gave a cytotoxicity at 10 µM of -50.5%.

In the case of `Nc1ncccc1C(=O)NCc1ccc(Br)cc1`, the cytotoxicity at 10 µM was 35.7%.

For `CSCCC(=O)N1CCC(c2nccn2CCN(C)C)CC1`, the cytotoxicity at 10 µM was -4.17%.

For `CCNC(=O)N(C)C1CCCc2nc(C)sc21` (configuration not stated), the cytotoxicity at 10 µM was 12.2%.

Molecule `CCCC(C)C(=O)Nc1ccc(OC)nc1N1CCN(C(C)=O)CC1` (configuration not stated) has a cytotoxicity at 10 µM of -5.46%.

Work on `COc1cc(C(=O)N2CCCS2(=O)=O)ccc1C` yielded a cytotoxicity at 10 µM of 2.72%.

Molecule `CC(c1cccc(Cl)c1)N1CCN(S(C)(=O)=O)CC1` (configuration not stated) has a cytotoxicity at 10 µM of 1.81%.

`CCO[C@@H]1CC[C@H]2[C@H]1OCCN2S(=O)(=O)c1cn(C)cn1` gave a cytotoxicity at 10 µM of 5.59%.

For `CC(C)OCCCNC(=O)CS(=O)(=O)Cc1cccc(Cl)c1`, the cytotoxicity at 10 µM was 5.44%.

Work on `CC(=O)NCCNC(=O)NCCc1c(C)cc(C)cc1C` yielded a cytotoxicity at 10 µM of 6.02%.

With `Cc1ccc(CCNC(=O)c2cccnc2)o1` the cytotoxicity at 10 µM was -0.996%.

`O=C(CC1COCCN1)N1CCCN(C2Cc3ccccc3C2)CC1` (configuration not stated) showed a cytotoxicity at 10 µM of -139%.

For `COC(=O)CC(C)(C)CC(=O)N1CCC(C(F)(F)F)CC1`, the cytotoxicity at 10 µM was 14.9%.

Molecule `CC(C)NC(=O)C(C)S(=O)(=O)c1cc2c(cc1Cl)OCCO2` (configuration not stated) has a cytotoxicity at 10 µM of -3.25%.

In the case of `COc1ccc(CCNC2CCCN(Cc3noc(C)n3)C2)cc1` (configuration not stated), the cytotoxicity at 10 µM was -5.98%.

`N#CC(NC(=O)CS(=O)(=O)C1CCCC1)c1ccc(F)cc1F` (configuration not stated) showed a cytotoxicity at 10 µM of 3.56%.

With `Oc1ccccc1-c1n[nH]c(C2CC2)n1` the cytotoxicity at 10 µM was 5.84%.

Work on `O=C(N1CCCC1)N1CCC(Nc2ccncn2)CC1` yielded a cytotoxicity at 10 µM of -42.1%.

`CC(=O)NCc1ccc(C(=O)N2CCCC(n3cncn3)C2)o1` (configuration not stated) gave a cytotoxicity at 10 µM of 17.1%.

With `Cc1ccc(CN(C)Cc2nc3ccc(F)cc3[nH]2)cn1` the cytotoxicity at 10 µM was -5.16%.

In the case of `Cc1ccc(N2CCC3(CCN(Cc4csc(C)n4)CC3)CC2)nn1`, the cytotoxicity at 10 µM was 9.43%.

With `CCCc1cnc(C)nc1N1CCC(Cn2cc(CN(C)C)nn2)CC1` the cytotoxicity at 10 µM was -4.4%.

`O=C(NCCc1cnccn1)c1cccc(S(=O)(=O)NC2CCOC2)c1` (configuration not stated) showed a cytotoxicity at 10 µM of 6.3%.

In the case of `Cn1cc(N2CC3(CCN(C(=O)c4cccn4C)CC3)OCC2=O)cn1`, the cytotoxicity at 10 µM was -81.1%.

Work on `CNC(=O)CNCc1c[nH]nc1-c1cc2ccccc2o1` yielded a cytotoxicity at 10 µM of 6.7%.

In the case of `O=C(c1ccncn1)N1C[C@@H]2CN(Cc3cccnc3)CCO[C@@H]2C1`, the cytotoxicity at 10 µM was 7.61%.

Molecule `NC1CCC(Nc2nccc(CCC(F)(F)F)n2)CC1` (configuration not stated) has a cytotoxicity at 10 µM of -15%.

Molecule `COc1ncc(NC(=O)c2ccco2)c(OC)n1` has a cytotoxicity at 10 µM of -3.74%.

`CN(C)c1cc(CC(NC(=O)C2CC2)c2ccccc2)nc(C2CC2)n1` (configuration not stated) showed a cytotoxicity at 10 µM of 5.73%.

In the case of `COCCNC(=O)CN(C)Cc1ccc(F)cc1Cl`, the cytotoxicity at 10 µM was -1.02%.

In the case of `Cn1cc(CN2CC[C@@H]3[C@@H](CCC(=O)N3CCc3ccccc3)C2)cn1`, the cytotoxicity at 10 µM was -1.45%.

Work on `Cc1ccc(Cc2cnc(NC(=O)C3CNC(=O)N3)s2)cc1F` (configuration not stated) yielded a cytotoxicity at 10 µM of 1.11%.

In the case of `COCc1nc(C(=O)N2CCCC(n3cccn3)C2)cs1` (configuration not stated), the cytotoxicity at 10 µM was -7.42%.

In the case of `CCN(CC)C(CNS(=O)(=O)c1ccc(C(N)=O)cc1)c1ccco1` (configuration not stated), the cytotoxicity at 10 µM was -8.64%.

In the case of `CC(NCCN1CCN(C(=O)C2CCCC2)CC1)c1nccs1` (configuration not stated), the cytotoxicity at 10 µM was -0.513%.

Molecule `CCCN1Cc2ccccc2NC(=O)C12CCNC2` (configuration not stated) has a cytotoxicity at 10 µM of 5.92%.

With `Cc1nc(-c2ccccc2)n(CC(=O)N(C(C)C)C(C)C)n1` the cytotoxicity at 10 µM was -4.57%.

In the case of `O=C(c1ncoc1C1CC1)N1CCN(CCOc2ccccc2)CC1`, the cytotoxicity at 10 µM was -6.93%.

In the case of `O=C(N1CCOCC1)N1CCCC(c2ncncc2-c2ccncc2)C1` (configuration not stated), the cytotoxicity at 10 µM was -25.9%.

In the case of `CCc1sc(C(=O)NC2CC2)cc1C`, the cytotoxicity at 10 µM was 14.5%.

For `CCC(NC(=O)C(C)(C)C)c1ccccc1C` (configuration not stated), the cytotoxicity at 10 µM was 2.3%.

For `CCn1cc(S(=O)(=O)N2CCN(S(=O)(=O)c3ccc(Br)s3)CC2)cn1`, the cytotoxicity at 10 µM was 6.24%.

In the case of `Cc1cnnn1Cc1nnn2c1CN(Cc1cccs1)CCC2`, the cytotoxicity at 10 µM was 8.28%.

Molecule `O=C1NC[C@@]2(C(=O)O)CN(Cc3cccc(C(F)(F)F)c3)C[C@@H]12` has a cytotoxicity at 10 µM of -8.58%.

In the case of `Cc1cc(C(=O)N2CCn3cc(CN4CCCCC4)nc3C2)no1`, the cytotoxicity at 10 µM was -77.3%.

`COc1ccnc(N2CCc3ccc(OC(F)F)cc3C2)n1` showed a cytotoxicity at 10 µM of -4.32%.

Work on `CC(C)OCCOCc1cccc(NC(=O)N2CCCC(O)C2)c1` (configuration not stated) yielded a cytotoxicity at 10 µM of -5.01%.

`c1cnc(NCc2n[nH]c3c2CCN(Cc2ccncc2)C3)nc1` showed a cytotoxicity at 10 µM of -3.83%.

`Cc1ccc(N2CC[C@@H]3[C@@H]2CCN3C(=O)Cc2ccsc2)nn1` gave a cytotoxicity at 10 µM of -93.9%.

Work on `CC[C@@]1(O)CCN(C(=O)c2ccc(-n3cnnc3)cc2)C[C@H]1O` yielded a cytotoxicity at 10 µM of 3.86%.

In the case of `CS(=O)(=O)CCNC(=O)C1(c2cccc(Cl)c2)CCCCC1`, the cytotoxicity at 10 µM was 8.68%.

Molecule `CN1CCCC(c2nnc3n2CCN(S(=O)(=O)c2ccccc2Cl)C3)C1` (configuration not stated) has a cytotoxicity at 10 µM of -2.92%.

For `CCCC(C)C(=O)N1CCC(n2cccc2C(=O)OC)CC1` (configuration not stated), the cytotoxicity at 10 µM was -10%.

With `CN(C)C(=O)CCNC(=O)c1cnc(-c2ccccc2)nc1` the cytotoxicity at 10 µM was 4.87%.

In the case of `COc1ccccc1OCC(=O)NS(=O)(=O)c1cc(F)ccc1F`, the cytotoxicity at 10 µM was -9.18%.

With `O=C1CNc2ncnc(N3CCN(Cc4ccccc4F)CC3)c2N1` the cytotoxicity at 10 µM was 9.87%.

Work on `O=C1CC2(CCSC2)C(=O)N1Cc1coc(-c2ccccc2)n1` (configuration not stated) yielded a cytotoxicity at 10 µM of 5.57%.

Work on `CC(C)c1noc(CCC(=O)NCC2CCS(=O)(=O)C2)n1` (configuration not stated) yielded a cytotoxicity at 10 µM of 5.7%.

`O=C(NCc1csc(Cc2ccccc2)n1)C1NCCc2[nH]cnc21` (configuration not stated) showed a cytotoxicity at 10 µM of -4.32%.

With `CCCc1cc(=O)[nH]c(-c2ccccc2CN(C)CCn2cccn2)n1` the cytotoxicity at 10 µM was -1.41%.

Work on `O=C1NC2(CCNCC2)CC1c1ccccc1` (configuration not stated) yielded a cytotoxicity at 10 µM of -72.7%.

In the case of `CC(C)[C@@H]1CN(Cc2ccccn2)C[C@H]1NS(=O)(=O)N(C)C`, the cytotoxicity at 10 µM was -0.869%.

Work on `Nc1ccc(-c2ccc(F)cc2Cl)cn1` yielded a cytotoxicity at 10 µM of -151%.

With `CCN(CC)CCNC(=O)c1ccn(COc2cc(C)cc(C)c2)n1` the cytotoxicity at 10 µM was 4.36%.
